# Experimental data collected from several papers.
# Compare with care: the assays were run in different laboratories.
# JAK1: Tyrosine-protein kinase JAK1 (JAK1, Homo sapiens, UniProt P23458)
# MMP13: Collagenase 3 (MMP13, Homo sapiens, UniProt P45452)
# SLCO1B1: Solute carrier organic anion transporter family member 1B1 (SLCO1B1, Homo sapiens, UniProt Q9Y6L6)
# LNPEP: Leucyl-cystinyl aminopeptidase (LNPEP, Homo sapiens, UniProt Q9UIQ6)
# CYP3A4: Cytochrome P450 3A4 (CYP3A4, Homo sapiens, UniProt P08684)
# PBRM1 bromodomain: Protein polybromo-1, bromodomain (PBRM1, Homo sapiens, UniProt Q86U86)
# DSTYK: Dual serine/threonine and tyrosine protein kinase (DSTYK, Homo sapiens, UniProt Q6XUX3)
# CHRM1: Muscarinic acetylcholine receptor M1 (CHRM1, Homo sapiens, UniProt P11229)
# Cruzipain: Cruzipain (Trypanosoma cruzi, UniProt P25779)
# Kcna3: Potassium voltage-gated channel subfamily A member 3 (Kcna3, Mus musculus, UniProt P16390)
Compound,target,assay,system,conditions,IC50
COc1ccc2c(Oc3ccc4c(C(=O)Nc5ccccc5N)cccc4c3)ccnc2c1,JAK1,"enzyme activity, inhibitor",,,> 0.5 µM
Cn1nc(C(=O)NCc2ccc(C(=O)O)cc2)cc1-c1ccc2[nH]c(-c3ccncc3)cc2c1,MMP13,"enzyme activity, inhibitor, FRET",,,0.00092 µM
Nc1ccccc1S(N)(=O)=O,SLCO1B1,"transporter uptake, inhibitor, fluorescence",CHO,"30 min, pH 7.4",> 100 µM
O=S(=O)(Nc1cccc(-c2nnn[nH]2)c1)c1ccc(Cl)c2nonc12,LNPEP,"enzyme activity, inhibitor, fluorescence",,,0.4 µM
Fc1ccc(Nc2c(-c3ccccn3)nc3ccc(C4CC4)cn23)cc1,CYP3A4,"enzyme activity, inhibitor",,,1.6 µM
Cc1ncsc1-c1ccc(CNC(=O)[C@@H]2C[C@H](O)CN2C(=O)[C@@H](NC(=O)C2(F)CC2)C(C)(C)C)c(OCCOc2ccc(CN3CCN(c4cc(-c5ccccc5O)nnc4N)CC3)cc2)c1,PBRM1 bromodomain,"cell-free assay, TR-FRET",,,0.51 µM
CCn1ncc2c1-c1cnc(N)c(c1)O[C@H](C)c1cc(F)ccc1-c1nn(C)nc1C2,DSTYK,"enzyme activity, inhibitor, radiometric",,,0.583 µM
Cc1noc(-c2cc3cc(-c4nc(C(=O)NCc5ccc(=O)[nH]c5)[nH]c4C)ccc3[nH]2)n1,MMP13,"enzyme activity, inhibitor, FRET",,,0.00033 µM
N[C@@H](CC(=O)N1CCN(C(c2ccc(F)cc2)c2ccc(F)cc2)CC1)C(=O)N1Cc2ccccc2C1,"Lysosomal Pro-X carboxypeptidase (PRCP, Homo sapiens, UniProt P42785)","enzyme activity, inhibitor",,,8.43 µM
C[N+]1(C)CCC(OC(=O)C(c2ccccc2)c2ccccc2)CC1,CHRM1,"ligand displacement, radioligand",,,0.00364 µM
COc1ccc(Cl)cc1NC(=O)COC(=O)C(CC(C)C)N1C(=O)C2CC=CCC2C1=O (stereo not drawn),Cruzipain,"enzyme activity, inhibitor",,,13 µM
CCOC(=O)Nc1ccc2c(c1)N(C(=O)CCN1CCOCC1)c1ccccc1S2,SLCO1B1,"transporter uptake, inhibitor, fluorescence",CHO,"30 min, pH 7.4",8.1 µM
Cn1nc(C(=O)NCc2ccc(C(=O)O)cc2)cc1-c1ccc2[nH]c(-c3cncnc3)cc2c1,MMP13,"enzyme activity, inhibitor, FRET",,,0.0068 µM
CC(C)C(NC(=O)c1ccco1)C(=O)NCC(c1ccco1)N1CCCCC1 (stereo not drawn),Cruzipain,"enzyme activity, inhibitor",,,14 µM
O=S(=O)(Nc1cccc(-c2nnn[nH]2)c1)c1ccc(F)c(F)c1,LNPEP,"enzyme activity, inhibitor, fluorescence",,,12.1 µM
CCC1CN(C(=O)NCC(F)(F)F)CC1N(C)c1ncnc2[nH]ccc12 (stereo not drawn),JAK1,"enzyme activity, inhibitor, ADP detection",,,0.93 µM
Cc1ncsc1-c1ccc(CNC(=O)[C@@H]2C[C@H](O)CN2C(=O)[C@@H](NC(=O)C2(F)CC2)C(C)(C)C)c(OCCc2ccc(CN3CCN(c4cc(-c5ccccc5O)nnc4N)CC3)cc2)c1,PBRM1 bromodomain,"cell-free assay, TR-FRET",,,1.1 µM
Nc1ncnc2c1ncn2[C@@H]1O[C@H](CN(CC[C@H](N)C(=O)O)Cc2ccc3ccccc3c2)[C@@H](O)[C@H]1O,"Histone-lysine N-methyltransferase NSD2 (NSD2, Homo sapiens, UniProt O96028)","enzyme activity, inhibitor",,,> 50 µM
Nc1nc(N)c2nc(CNc3cccc4ccccc34)cnc2n1,CYP3A4,"enzyme activity, inhibitor, luciferase",,,66.1 µM
Cc1cc(S(=O)(=O)Nc2cccc(-c3nnn[nH]3)c2)ccc1C(F)(F)F,LNPEP,"enzyme activity, inhibitor, fluorescence",,,2.3 µM
C=CCOc1cccc2c1-c1c(c3c(n1C(C)C)CCCC3=O)C2=O,"Casein kinase II subunit alpha' (CSNK2A2, Homo sapiens, UniProt P19784, C336S)","enzyme activity, inhibitor",,,0.273 µM
CC/C=C\C/C=C\C/C=C\C/C=C\C/C=C\CCCC(=O)O,"Polynucleotide kinase (pseT, Enterobacteria phage T4, UniProt P06855)","enzyme activity, inhibitor",,,> 100 µM
CCC1CN(C(=O)NCC(F)(F)F)CC1NCc1ccc(C)nc1-c1cnc2[nH]ccc2c1 (stereo not drawn),JAK1,"enzyme activity, inhibitor, ADP detection",,,0.5 µM
CCNC(=O)c1nc(-c2ccc3[nH]c(-c4nc(C)no4)cc3c2)c(C)[nH]1,MMP13,"enzyme activity, inhibitor, FRET",,,0.011 µM
Cc1ccc(S(=O)(=O)Nc2cccc(-c3nnn[nH]3)c2)cc1C(F)(F)F,LNPEP,"enzyme activity, inhibitor, fluorescence",,,2.3 µM
O=c1ccc2c(OCCCCOc3cccc(O)c3)c3ccoc3cc2o1,Kcna3,"ion current, inhibitor, patch clamp",,,0.139 µM
Cc1cc(N2CCc3c(c(C)nn3CC34CCC(NC(=O)[C@@H]5COCCN5)(CC3)CC4)C2)c2cnn(C)c2n1,"Toll-like receptor 7 (TLR7, Homo sapiens, UniProt Q9NYK1)","IL-6 release, inhibitor",,,0.0007 µM
NCc1ccc(Nc2ncc(F)c(Nc3ccccc3)n2)cc1,"Serine/threonine-protein kinase PAK 4 (PAK4, Homo sapiens, UniProt O96013)","enzyme activity, inhibitor",,lysate,> 10 µM
O=S(=O)(Nc1cccc(-c2nnn[nH]2)c1)c1ccc(C(F)(F)F)c(F)c1,LNPEP,"enzyme activity, inhibitor, fluorescence",,,7.5 µM
Cc1noc(-c2cc3cc(-c4cc(C(=O)NCc5ccc(C(=O)O)cc5)nn4C)ccc3[nH]2)n1,MMP13,"enzyme activity, inhibitor, FRET",,,0.00021 µM
O=S(=O)(Nc1cccc(-c2nnn[nH]2)c1)c1cc(C(F)(F)F)ccc1C(F)(F)F,LNPEP,"enzyme activity, inhibitor, fluorescence",,,0.8 µM
Cc1noc(-c2cc3cc(-c4nc(C(=O)NCc5ccccc5)[nH]c4C)ccc3[nH]2)n1,MMP13,"enzyme activity, inhibitor, FRET",,,0.0023 µM
Clc1ccc2[nH]c3c(NCCCN4CCOCC4)ncnc3c2c1,Cruzipain,"enzyme activity, inhibitor",,,13 µM
Oc1ccc(/C=C/c2cc(O)cc(O)c2)cc1,SLCO1B1,"transporter uptake, inhibitor, fluorescence",CHO,"30 min, pH 7.4",11.2 µM
Oc1c2ccccc2c2c3c(cccc13)N=N2,JAK1,"enzyme activity, inhibitor",,,0.974 µM
C[C@]12CC[C@@H]3c4ccc(OS(=O)(=O)O)cc4CC[C@H]3[C@@H]1CCC2=O,SLCO1B1,"transporter uptake, inhibitor, fluorescence",CHO,"30 min, pH 7.4",0.06 µM
CCOc1ccc2c(-c3cc(C)nc(Nc4cc(OC)cc(C(F)(F)F)c4)n3)cnn2n1,"Dual specificity protein kinase CLK2 (CLK2, Homo sapiens, UniProt P49760)","enzyme activity, inhibitor",,,> 10 µM
CCCC[C@H](NC(=O)C1CN(C)C1)c1ncc(-c2cc3ccccc3nc2OC)[nH]1,"Histone deacetylase 11 (HDAC11, Homo sapiens, UniProt Q96DB2)","enzyme activity, inhibitor",,,> 30 µM
Nc1nc2ccc(OC(F)(F)F)cc2s1,Kcna3,"ion current, inhibitor, patch clamp",,,50 µM
O=C(NCCN1CCCC1)c1cc(-c2ccc(CN3CCOCC3)cc2)nc2ccc(F)cc12,CYP3A4,"enzyme activity, inhibitor","human, liver microsomes",,> 100 µM
CCn1c(-c2nc3cc(C(=O)N4CCC[C@@H](N)C4)cc(OC)c3n2C)cc2cccnc21,CHRM1,"calcium signal, antagonist, fluorescence",,,63.1 µM
CN(C)CC#Cc1ccc2[nH]c3c(c2c1)-c1nc(N)ncc1CCC3,DSTYK,"enzyme activity, inhibitor, radiometric",,,> 10 µM
O=C1Nc2ccccc2C1=O,"Aldehyde dehydrogenase, mitochondrial (ALDH2, Homo sapiens, UniProt P05091)","enzyme activity, inhibitor, absorbance",,,> 160 µM
O=C(O)c1cccnc1Nc1cccc(C(F)(F)F)c1,SLCO1B1,"transporter uptake, inhibitor, fluorescence",CHO,"30 min, pH 7.4",3.7 µM
O=S(=O)(Nc1cccc(-c2nnn[nH]2)c1)c1cc(Br)c(Cl)s1,LNPEP,"enzyme activity, inhibitor, fluorescence",,,1.1 µM
